Results on one compound are retold here after PMC4134960 (Pharmacological research : the official journal of the …, 2014).

Like-named read-outs stand apart in the source and are kept apart here.

For data set [1], the target named is T1, FAAH (Mus musculus, UniProt O08914).
T1 sequence (O08914 1-579): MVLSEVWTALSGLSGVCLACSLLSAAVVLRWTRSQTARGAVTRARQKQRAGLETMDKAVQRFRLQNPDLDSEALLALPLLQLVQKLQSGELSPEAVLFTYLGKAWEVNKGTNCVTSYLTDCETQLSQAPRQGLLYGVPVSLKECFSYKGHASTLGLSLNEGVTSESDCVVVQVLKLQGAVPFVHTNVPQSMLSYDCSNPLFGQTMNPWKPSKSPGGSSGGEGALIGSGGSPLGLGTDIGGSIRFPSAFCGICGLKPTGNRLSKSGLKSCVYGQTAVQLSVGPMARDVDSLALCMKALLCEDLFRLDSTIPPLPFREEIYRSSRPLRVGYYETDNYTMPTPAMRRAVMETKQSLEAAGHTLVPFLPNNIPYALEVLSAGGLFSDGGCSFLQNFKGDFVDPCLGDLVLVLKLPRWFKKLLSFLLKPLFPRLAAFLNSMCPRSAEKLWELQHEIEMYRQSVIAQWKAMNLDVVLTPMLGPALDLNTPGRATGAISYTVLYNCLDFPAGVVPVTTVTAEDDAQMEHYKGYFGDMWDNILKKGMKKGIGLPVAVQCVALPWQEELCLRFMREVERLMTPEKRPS
Type of data set: in vivo, mice. An outline of the steps:
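Dosing was i.p. in saline/PEG400/Tween-80 (18:1:1), with kill at 1 h. Brain S1 fraction (1000 × g; 50 μg protein by BCA) was incubated 30 min at 37°C in 50 mM Tris-HCl pH 7.5 with 0.05% fatty acid-free BSA, 10 μM anandamide and [ethanolamine-3H]anandamide (10,000 cpm). The reaction was stopped with chloroform/methanol (1:1), and aqueous-phase radioactivity counted by scintillation. n = 3–4, mean ± SEM, ANOVA with Dunnett's test vs vehicle.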

A further data set has as its target human ABCB1 (Homo sapiens, UniProt P08183). Put plainly: Transepithelial transport in monolayers of MDCKII cells over-expressing ABCB1. Particulars: MDCKII over-expressing ABCB1, after 4h, 5 μM (compound 8: 1 μM).
Another data set deals with T2, murine Abcg2 (Mus musculus, UniProt Q7TMS5).
T2 sequence (Q7TMS5 1-657): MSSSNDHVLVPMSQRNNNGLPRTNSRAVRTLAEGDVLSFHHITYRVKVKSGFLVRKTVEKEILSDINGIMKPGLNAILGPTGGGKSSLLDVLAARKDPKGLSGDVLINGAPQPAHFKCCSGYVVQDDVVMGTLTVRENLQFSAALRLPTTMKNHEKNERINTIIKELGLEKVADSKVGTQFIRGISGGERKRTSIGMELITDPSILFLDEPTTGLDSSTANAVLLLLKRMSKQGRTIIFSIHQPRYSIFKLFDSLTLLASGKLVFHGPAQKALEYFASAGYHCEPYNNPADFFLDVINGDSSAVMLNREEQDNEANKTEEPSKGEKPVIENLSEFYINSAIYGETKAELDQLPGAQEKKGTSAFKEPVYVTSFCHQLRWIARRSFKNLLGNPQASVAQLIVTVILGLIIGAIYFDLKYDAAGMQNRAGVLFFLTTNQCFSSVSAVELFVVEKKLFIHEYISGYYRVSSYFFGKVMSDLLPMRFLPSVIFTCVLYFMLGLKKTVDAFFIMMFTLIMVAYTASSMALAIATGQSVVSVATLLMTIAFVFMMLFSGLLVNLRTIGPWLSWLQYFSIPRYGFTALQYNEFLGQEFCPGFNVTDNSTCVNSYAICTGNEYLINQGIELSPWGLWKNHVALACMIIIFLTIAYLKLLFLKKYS
Put plainly: Transepithelial transport in monolayers of MDCKII cells over-expressing Abcg2. The settings on record: MDCKII over-expressing Abcg2, after 4h, 5 μM (compound 8: 1 μM). Format: in vitro ADME.

The target of the next data set is T3, Abcg2 (Mus musculus, UniProt Q7TMS5).
T3 sequence (Q7TMS5 1-657): T2 sequence (Q7TMS5 1-657)
The description is as above. Particulars: mouse, Ratio BA/AB (relative transport ratio), MDCKII over-expressing Abcg2, after 4h, 5 μM (compound 8: 1 μM). Format: in vitro ADME, murine.

Data set [2] concerns the target T1, FAAH. The settings on record: cited from earlier work.
Data set [3] is described as follows: Brain-to-plasma ratio of URB937 in wild-type and transporter knockout mice. Type of data set: in vivo. Particulars: 5 mg/kg i.p., 1 h. The procedure, abridged: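 Male 9-week FVB wild-type, Mdr1a/b−/−, Bcrp−/− and Mdr1a/b−/−-Bcrp−/− mice received the test compound i.p. in saline/PEG400/Tween-80 (18:1:1, v/v/v) at 10 mL/kg and were killed 1 h later. Plasma came from cardiac blood spun at 2000 × g for 20 min. Brain was homogenized in 50 mM Tris-HCl pH 7.5/0.32 M sucrose, spun at 1000 × g for 10 min at 4°C, and extracted with methanol/chloroform. Read-out by LC/MS on C18 (m/z 377). n = 3–4, mean ± SEM.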

Data set [4] can be described thus: Transepithelial transport in monolayers of wild-type MDCKII cells. Particulars: dog, MDCK, Ratio BA/AB (relative transport ratio), after 4h, 5 μM (compound 8: 1 μM).
A further data set relates to wild-type MDCKII cells. The description is as above. The settings on record: after 4h, 5 μM (compound 8: 1 μM).
The conditions of data set [5]: cited from earlier work.

Chain of human ABCB1 (P08183 whole entry): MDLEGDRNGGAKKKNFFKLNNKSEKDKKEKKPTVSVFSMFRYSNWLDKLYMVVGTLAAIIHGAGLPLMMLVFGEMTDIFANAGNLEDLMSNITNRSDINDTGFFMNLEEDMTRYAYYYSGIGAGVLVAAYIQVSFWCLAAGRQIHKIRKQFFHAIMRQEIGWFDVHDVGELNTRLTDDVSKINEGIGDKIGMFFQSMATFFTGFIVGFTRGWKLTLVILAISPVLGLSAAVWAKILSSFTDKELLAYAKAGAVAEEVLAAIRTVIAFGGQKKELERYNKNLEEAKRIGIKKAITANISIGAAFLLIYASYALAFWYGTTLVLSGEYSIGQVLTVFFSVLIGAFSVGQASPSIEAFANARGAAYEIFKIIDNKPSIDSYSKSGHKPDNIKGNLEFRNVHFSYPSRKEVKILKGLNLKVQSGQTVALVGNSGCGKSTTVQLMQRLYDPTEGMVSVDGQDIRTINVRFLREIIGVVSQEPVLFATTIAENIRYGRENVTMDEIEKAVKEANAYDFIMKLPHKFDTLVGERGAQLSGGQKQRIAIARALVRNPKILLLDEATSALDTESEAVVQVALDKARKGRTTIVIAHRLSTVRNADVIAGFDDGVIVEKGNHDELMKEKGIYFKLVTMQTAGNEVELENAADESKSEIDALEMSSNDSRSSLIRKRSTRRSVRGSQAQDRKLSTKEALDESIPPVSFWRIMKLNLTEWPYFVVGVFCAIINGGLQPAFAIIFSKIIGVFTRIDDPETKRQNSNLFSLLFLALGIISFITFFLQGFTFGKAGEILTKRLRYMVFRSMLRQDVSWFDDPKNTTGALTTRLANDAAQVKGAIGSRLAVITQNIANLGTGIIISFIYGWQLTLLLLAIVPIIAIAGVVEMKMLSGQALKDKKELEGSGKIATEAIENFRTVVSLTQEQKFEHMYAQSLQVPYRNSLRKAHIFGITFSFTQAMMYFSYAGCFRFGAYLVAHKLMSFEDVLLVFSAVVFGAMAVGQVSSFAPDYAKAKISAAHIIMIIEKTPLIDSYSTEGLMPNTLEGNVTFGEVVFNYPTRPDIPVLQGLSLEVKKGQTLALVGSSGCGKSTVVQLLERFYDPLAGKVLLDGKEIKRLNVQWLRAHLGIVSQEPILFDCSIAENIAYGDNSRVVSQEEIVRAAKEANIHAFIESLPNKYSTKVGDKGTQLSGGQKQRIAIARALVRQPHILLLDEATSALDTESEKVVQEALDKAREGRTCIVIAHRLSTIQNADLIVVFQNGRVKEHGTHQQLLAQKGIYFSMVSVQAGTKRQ

In general, inhibition refers to how much of the control response was suppressed. What is called efflux ratio is the permeability from basolateral to apical divided by that in the opposite direction, in the common usage. On to `NC(=O)c1cccc(-c2cc(OC(=O)NC3CCCCC3)ccc2O)c1` [URB937, cyclohexylcarbamic acid 3′-carbamoyl-6-hydroxybiphenyl-3-yl ester], for which the “Effect on brain FAAH activity (in words)” value is “drastically inhibited” at FAAH [1] (Mdr1a/b−/−-Bcrp−/− mice, 5 mg/kg i.p.) and “did not affect FAAH activity” on FAAH [1] (wild-type mice, 5 mg/kg i.p.). In addition, the inhibition at 5 mg/kg at FAAH [1] (mouse, ip, read-out: Inhibition of brain FAAH) is 26%. In addition, the “Effect on liver FAAH activity (in words)” value at FAAH [1] (wild-type mice, 5 mg/kg i.p.) is recorded as “completely blocked FAAH activity”. Further, the “A to B transport (percentage of drug appearing in the opposite compartment)” value at human ABCB1 turned out to be 5.89 ± 1.33%; on murine Abcg2, 1.68 ± 0.12%; in the data set on wild-type MDCKII cells it was 17.78 ± 2.12%. Besides, the results for the “B to A transport (percentage of drug appearing in the opposite compartment)” value on human ABCB1, on murine Abcg2 and in the data set with wild-type MDCKII cells were 50.2 ± 4.02%, 25.9 ± 1.44% and 44.3 ± 5.35%, respectively. Besides, the values for the efflux ratio at 4 h (on Abcg2; in data set [4]) were no less than 10 and no less than 2, respectively. Further, the “Brain ID50 relative to dose needed to inhibit FAAH in liver” value at FAAH [2] (brain vs liver) is 400 times. In addition, the “Brain FAAH activity median effective dose (ID50)” value at FAAH [2] (brain) is reported as 40 mg/kg. The “Brain ID50” value on FAAH [2] (inhibition of brain FAAH activity after systemic administration in mice, ref Moreno-Sanz et al., 2013) is on record as 40 mg/kg. Besides, on FAAH [2] (peripheral organs such as the liver), the “Liver FAAH activity ID50” value is listed as 0.1 mg/kg. In addition, the entries for the “Brain-to-plasma ratio (in words)” value in data set [3] (Abcb1-deficient (Mdr1a/b−/−) mice) and in data set [3] (Mdr1a/b−/−-Bcrp−/− mice) were “not significantly different from controls” and “significantly increased”, respectively. Further, the PSA value in data set [5] is recorded as no less than 80 Å.
